What was measured:
Rattus norvegicus [1] = experiment: Effect on serotonin in rat whole brain, after sc administration (0.1 mg/kg dose) (experiment 1); format: functional, organism-based
[2] = biological target: Serotonin 1 (5-HT1) receptor (Rattus norvegicus, UniProt P28564+P30940+P19327+P28565); experiment: Binding affinity towards 5-hydroxytryptamine 1 receptor using [3H]5-HT as a radioligand from rat frontal cortex homogenates; format: tissue-based
[3] = Ratio of affinity towards 5-HT1 to 5-HT2 receptor
Summary of the method: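 Frontal cortex from male Wistar rats (140–160 g), homogenate pellet in 0.05 M Tris with 10 μM pargyline and 4 mM Ca²⁺, 250–350 μg protein/sample. 5-HT1: 2 nM [³H]-5-HT, nonspecific with 10 μM 5-HT. […] Eleven concentrations, 0.1–10 000 nM, in duplicate. IC50 from curve fitting of specific binding.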

Rattus norvegicus [4] = experiment: Effect on concentrations of serotonin in rat brain hypothalamus after 0.3 mg/kg sc administration; format: functional, organism-based; design: dose 0.3 mg/kg
Summary of the method: (§1)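 Male Wistar rats (~150 g) were injected sc with drug in dilute HCl and decapitated 1 h later. Hypothalamus and striatum were dissected and frozen on dry ice. […] Results are mean ± SE, five rats/group, P < 0.05.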

Rattus norvegicus [5] = experiment: Effect on 3,4-dihydroxyphenylacetic acid concentration in rat striatum, after 0.3 mg/kg sc administration; format: functional; settings: route subcutaneous
Summary of the method: (§2)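 Male Wistar rats (~150 g) were given drug or apomorphine HCl sc and decapitated 1 h later. Striatal DOPAC and HVA were quantified by LC with electrochemical detection. Results are mean ± SE, five rats/group, P < 0.05.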

Rattus norvegicus [6] = experiment: Effect on serotonin in rat whole brain, after sc administration (0.03 mg/kg dose) (experiment 1); format: functional, organism-based
Summary of the method: (§3)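 Drug was given sc in dilute HCl to male Wistar rats (~150 g), with decapitation 1 h later. Whole brains were frozen on dry ice and held at −15 °C. […] Results are mean ± SE, five rats/group, P < 0.05 versus vehicle control.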

Rattus norvegicus [7] = experiment: Effect of Metergoline on the elevation of serum corticosterone, after sc administration (0.03 mg/kg) No pretreatment; format: functional, organism-based
Summary of the method: (§4)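 Male Wistar rats (~150 g) received metergoline (3 mg/kg, ip) or no pretreatment. Drug was given sc in dilute HCl 1 h later, and rats were decapitated 1 h after that. Serum corticosterone was determined spectrofluorometrically. Results are mean ± SE, five rats/group, P < 0.05 versus the corresponding control.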

Rattus norvegicus [8] = organism: Rattus norvegicus; experiment: Effect of fluoxetine on the elevation of serum corticosterone, Fluoxetine pretreament; format: functional, organism-based
Summary of the method: (§5)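 Rats got fluoxetine HCl (10 mg/kg, ip) or no pretreatment. 16 h later, drug (0.3 mg/kg, sc, dilute HCl) or p-chloroamphetamine HCl (2.5 mg/kg, ip) was given, with decapitation 1 h after. Serum corticosterone was measured spectrofluorometrically. Results are mean ± SE, five male Wistar rats/group, P < 0.05.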

Rattus norvegicus [9] = experiment: Effect of Metergoline on the elevation of serum corticosterone, after sc administration (1.0 mg/kg) No pretreatment; format: functional, organism-based; summary of the method: as §4
Rattus norvegicus [10] = experiment: Effect on serotonin in rat whole brain, after sc administration (1 mg/kg dose) (experiment 1); format: functional, organism-based
Rattus norvegicus [11] = experiment: Effect on serotonin in rat whole brain, after sc administration (0 mg/kg dose) (experiment 2); format: functional, organism-based; summary of the method: as §3
Rattus norvegicus [12] = experiment: Effect on 3,4-dihydroxyphenylacetic acid concentration in rat striatum, after 0.1 mg/kg sc administration; format: functional; settings: route subcutaneous; summary of the method: as §2
Rattus norvegicus [13] = experiment: Effect of Metergoline on the elevation of serum corticosterone, after sc administration (0.3 mg/kg) Metergoline pretreament; format: functional, organism-based; summary of the method: as §4
Rattus norvegicus [14] = experiment: Decreased accumulation of 5-hydroxytryptophan after decarboxylase inhibition in the hypothalamus of rat at a dose 0mg/Kg, sc; format: functional, organism-based
Summary of the method: (§6)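 Male Wistar rats (~150 g) got drug sc in dilute HCl. NSD 1015 (100 mg/kg, ip) was given 30 min after drug and 30 min before decapitation. Hypothalamic 5-HTP was measured by LC with electrochemical detection. Results are mean ± SE, five rats per treated group and six controls; significance at P < 0.01.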

Rattus norvegicus [15] = organism: Rattus norvegicus; experiment: Effect of fluoxetine on the elevation of serum corticosterone at a dose 100 ug/mL, No pretreatment; format: functional, organism-based; summary of the method: as §5
Rattus norvegicus [16] = organism: Rattus norvegicus; experiment: Effect of […] on the elevation of serum corticosterone at a dose 100 ug/mL PCPA pretreated; format: functional, organism-based
Summary of the method: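 Rats got p-chlorophenylalanine (300 mg/kg, ip) or no pretreatment. 24 h later, drug (0.3 mg/kg, sc, dilute HCl) or p-chloroamphetamine HCl (2.5 mg/kg, ip) was given, and rats were killed 1 h after. Serum corticosterone was measured spectrofluorometrically. Results are mean ± SE, five male Wistar rats/group.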

Rattus norvegicus [17] = experiment: Effect on 3,4- dihydroxyphenylacetic acid concentration in rat striatum, after 0.03 mg/kg sc administration; format: functional; settings: route subcutaneous; summary of the method: as §2
Rattus norvegicus [18] = experiment: Effect on serum corticosterone in serum of rats after sc administration (0.1 mg/kg dose) (experiment 1); format: functional, organism-based
Summary of the method: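 Male Wistar rats (~150 g) housed at 24 °C with lights 7 a.m.–7 p.m. Compound in dilute HCl given sc 1 h before decapitation. Serum corticosterone measured spectrofluorometrically, μg/100 mL. Five rats per group, mean ± SE. Significance set at P < 0.05 versus the vehicle control.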

Rattus norvegicus [19] = experiment: Effect on serotonin in rat whole brain, after sc administration (0.3 mg/kg dose) (experiment 1); format: functional, organism-based
Rattus norvegicus [20] = experiment: Effect on concentration of 5HIAA in rat brain hypothalamus after 0.3 mg/kg sc administration; format: functional, organism-based; design: dose 0.3 mg/kg; summary of the method: as §1
Rattus norvegicus [21] = experiment: Effect of Metergoline on the elevation of serum corticosterone, after sc administration (0 mg/kg) Metergoline pretreament; format: functional, organism-based; summary of the method: as §4
Rattus norvegicus [22] = experiment: Effect on 5-hydroxyindoleacetic acid in rat whole brain, after sc administration (0 mg/kg dose) (experiment 1); format: functional, organism-based; summary of the method: as §3
Rattus norvegicus [23] = experiment: Decreased accumulation of 5-hydroxytryptophan after decarboxylase inhibition in the hypothalamus of rat at a dose 0.01mg/Kg, sc; format: functional, organism-based; summary of the method: as §6
Rattus norvegicus [24] = experiment: Minimum effective dose required to suppressing (MED) 5HIAA concentration in rat when administered sc; format: functional; settings: read-out: MED
Summary of the method: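 Male Wistar rats (~150 g). Compound in dilute HCl given sc at graded doses 1 h before decapitation. Whole-brain 5-HIAA measured by LC with electrochemical detection; serum corticosterone measured spectrofluorometrically. Minimum effective dose is the lowest dose giving a significant difference from control (P < 0.05).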

Rattus norvegicus [25] = experiment: Effect on serotonin in rat whole brain, after sc administration (0.03 mg/kg dose) (experiment 2); format: functional, organism-based
Rattus norvegicus [26] = experiment: Effect on serotonin in rat whole brain, after sc administration (0 mg/kg dose) (experiment 1); format: functional, organism-based; summary of the method: as §3
Rattus norvegicus [27] = experiment: Effect on homovanillic acid concentration in rat striatum, after 0.1 mg/kg sc administration; format: functional; settings: route subcutaneous; summary of the method: as §2
Rattus norvegicus [28] = experiment: Effect of Metergoline on the elevation of serum corticosterone, after sc administration (0.3 mg/kg) No pretreatment; format: functional, organism-based; summary of the method: as §4
Rattus norvegicus [29] = experiment: Decreased accumulation of 5-hydroxytryptophan after decarboxylase inhibition in the hypothalamus of rat at a dose 0.1mg/Kg, sc; format: functional, organism-based; summary of the method: as §6
Rattus norvegicus [30] = experiment: Effect on homovanillic acid concentration in rat striatum, after 0.03 mg/kg sc administration; format: functional; settings: route subcutaneous; summary of the method: as §2
Rattus norvegicus [31] = experiment: Effect on 5-hydroxyindoleacetic acid in rat whole brain, after sc administration (0.1 mg/kg dose) (experiment 1); format: functional, organism-based; summary of the method: as §3

Molecule `C[C@@H]1C=C2c3cccc4c3[C@@H](CN4)C[C@H]2N(C)C1` has a Concentration (Rattus norvegicus [1]) of 2.59 nM/g, an IC50 [2] of 17 nM and a Selectivity ratio [3] of 100. The Concentration (Rattus norvegicus [4]) was 4.78 mg/kg, the DOPAC concentration (Rattus norvegicus [5]) was 4.62 nM/g and the Concentration (Rattus norvegicus [6]) was 2.8 nM/g. For the same molecule, the Serum corticosterone (Rattus norvegicus [7]) was 6.5 µg/mL, the Serum corticosterone (Rattus norvegicus [8]) was < 61.2 µg/mL and the Serum corticosterone (Rattus norvegicus [9]) was 70.8 µg/mL. For the same molecule, the Concentration (Rattus norvegicus [10]) was 3.02 nM/g, the Concentration (Rattus norvegicus [11]) was 2.66 nM/g and the DOPAC concentration (Rattus norvegicus [12]) was 4.44 nM/g. For the same molecule, the Serum corticosterone (Rattus norvegicus [13]) was 50.2 µg/mL, the Concentration (Rattus norvegicus [14]) was 1.92 nM/g and the Serum corticosterone (Rattus norvegicus [15]) was < 68.2 µg/mL. The Serum corticosterone (Rattus norvegicus [16]) was 42 µg/mL, the DOPAC concentration (Rattus norvegicus [17]) was 3.81 nM/g and the Concentration (Rattus norvegicus [18]) was 33.8 nM/g. For the same molecule, the Concentration (Rattus norvegicus [19]) was 2.95 nM/g, the Concentration (Rattus norvegicus [20]) was 2.18 mg/kg and the Serum corticosterone (Rattus norvegicus [21]) was 6.2 µg/mL. The Concentration (Rattus norvegicus [22]) was 1.89 nM/g, the Concentration (Rattus norvegicus [23]) was 1.64 nM/g and the minimal effective dose (Rattus norvegicus [24]) was 0.03 mg/kg. It also gave a Concentration (Rattus norvegicus [25]) of 2.77 nM/g, a Concentration (Rattus norvegicus [26]) of 2.32 nM/g and a Homovanillic acid concentration (Rattus norvegicus [27]) of 3.65 nM/g. For the same molecule, the Serum corticosterone (Rattus norvegicus [28]) was 46.6 µg/mL, the Concentration (Rattus norvegicus [29]) was 0.73 nM/g and the Homovanillic acid concentration (Rattus norvegicus [30]) was 2.89 nM/g. For the same molecule, the Concentration (Rattus norvegicus [31]) was 1.45 nM/g.
